Results reported in ChEMBL document CHEMBL1806396, “Development of potent B-RafV600E inhibitors containing an arylsulfonamide headgroup” (Bioorg Med Chem Lett, 2011).

What was measured:
[1] = biological target: T1, Serine/threonine-protein kinase B-raf (Homo sapiens, UniProt P15056, V600E); experiment: Inhibition of B-Raf V600E mutant in human SK-MEL-28 cells assessed as reduction of ERK phosphorylation after 1 hr; assay type: cell-based
How it was run: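 SKMEL28 cells (EMEM + 10% FBS) plated at 20,000 cells/well; 10-point dilution 20 µM to 0.001 µM, final DMSO 0.2%, 1 h. Fixed in 3.7% formaldehyde, permeabilized with 0.1% Triton X-100. Anti-ERK and anti-phospho-ERK primaries overnight at 4 °C, IR-dye secondaries 1 h, in-cell western on LiCor Odyssey. % inhibition of ERK phosphorylation vs control; IC50 by 4-parameter fit; means of 2–5 experiments.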

[2] = biological target: T1, Serine/threonine-protein kinase B-raf; experiment: Inhibition of B-Raf V600E mutant
SK-MEL-28 = experiment: Antiproliferative activity against human SK-MEL-28 cells expressing B-Raf V600E mutant after 3 days by CellTiter-Glo assay; assay type: functional, cell-based
How it was run: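 SKMEL28 melanoma cells grown in EMEM + 10% FBS, 1% pen-strep, 1% sodium pyruvate, 37 °C, humidified 5% CO2; plated 500 cells/well. 10-point dilution 20 µM down to 0.001 µM, final DMSO 0.2%, 3 days. Total ATP read by CellTiter-Glo as cell-number surrogate. % growth inhibition vs control wells; IC50 by 4-parameter fit; mean of two experiments.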

[3] = biological target: Tyrosine-protein kinase Lyn (Homo sapiens, UniProt P07948); experiment: Inhibition of Lyn
Tyrosine-protein kinase Lyn, sequence (P07948 whole entry): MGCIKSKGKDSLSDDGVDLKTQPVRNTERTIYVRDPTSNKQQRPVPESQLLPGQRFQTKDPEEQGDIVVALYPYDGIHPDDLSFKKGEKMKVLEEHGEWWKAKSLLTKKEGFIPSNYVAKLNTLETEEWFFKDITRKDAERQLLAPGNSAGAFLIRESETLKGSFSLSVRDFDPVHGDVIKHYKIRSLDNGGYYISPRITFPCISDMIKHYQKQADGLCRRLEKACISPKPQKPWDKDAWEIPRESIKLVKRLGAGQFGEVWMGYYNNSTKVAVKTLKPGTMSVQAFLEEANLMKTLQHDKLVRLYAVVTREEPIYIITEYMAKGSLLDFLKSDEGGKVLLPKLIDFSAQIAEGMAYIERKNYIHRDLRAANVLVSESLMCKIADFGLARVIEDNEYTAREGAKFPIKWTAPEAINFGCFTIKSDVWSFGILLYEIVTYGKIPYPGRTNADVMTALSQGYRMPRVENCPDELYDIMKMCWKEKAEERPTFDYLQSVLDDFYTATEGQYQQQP

[4] = biological target: Tyrosine-protein kinase Lck (Homo sapiens, UniProt P06239); experiment: Inhibition of Lck
Tyrosine-protein kinase Lck, sequence (P06239 whole entry): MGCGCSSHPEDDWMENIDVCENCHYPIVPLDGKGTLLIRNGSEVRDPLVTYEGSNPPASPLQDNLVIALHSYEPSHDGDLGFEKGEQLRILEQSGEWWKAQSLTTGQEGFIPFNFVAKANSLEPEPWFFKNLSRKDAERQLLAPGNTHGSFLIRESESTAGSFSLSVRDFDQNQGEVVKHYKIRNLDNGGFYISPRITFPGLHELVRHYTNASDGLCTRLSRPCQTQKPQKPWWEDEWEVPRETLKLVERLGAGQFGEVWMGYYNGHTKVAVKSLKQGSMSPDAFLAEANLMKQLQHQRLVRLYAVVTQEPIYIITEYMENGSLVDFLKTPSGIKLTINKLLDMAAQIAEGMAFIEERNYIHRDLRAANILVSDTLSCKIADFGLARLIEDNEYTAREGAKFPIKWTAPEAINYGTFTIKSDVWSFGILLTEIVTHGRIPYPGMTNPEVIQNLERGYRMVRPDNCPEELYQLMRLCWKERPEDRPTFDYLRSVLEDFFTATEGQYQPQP

[5] = biological target: Receptor tyrosine-protein kinase erbB-4 (Homo sapiens, UniProt Q15303); experiment: Inhibition of ErbB4
Receptor tyrosine-protein kinase erbB-4, sequence (Q15303 whole entry): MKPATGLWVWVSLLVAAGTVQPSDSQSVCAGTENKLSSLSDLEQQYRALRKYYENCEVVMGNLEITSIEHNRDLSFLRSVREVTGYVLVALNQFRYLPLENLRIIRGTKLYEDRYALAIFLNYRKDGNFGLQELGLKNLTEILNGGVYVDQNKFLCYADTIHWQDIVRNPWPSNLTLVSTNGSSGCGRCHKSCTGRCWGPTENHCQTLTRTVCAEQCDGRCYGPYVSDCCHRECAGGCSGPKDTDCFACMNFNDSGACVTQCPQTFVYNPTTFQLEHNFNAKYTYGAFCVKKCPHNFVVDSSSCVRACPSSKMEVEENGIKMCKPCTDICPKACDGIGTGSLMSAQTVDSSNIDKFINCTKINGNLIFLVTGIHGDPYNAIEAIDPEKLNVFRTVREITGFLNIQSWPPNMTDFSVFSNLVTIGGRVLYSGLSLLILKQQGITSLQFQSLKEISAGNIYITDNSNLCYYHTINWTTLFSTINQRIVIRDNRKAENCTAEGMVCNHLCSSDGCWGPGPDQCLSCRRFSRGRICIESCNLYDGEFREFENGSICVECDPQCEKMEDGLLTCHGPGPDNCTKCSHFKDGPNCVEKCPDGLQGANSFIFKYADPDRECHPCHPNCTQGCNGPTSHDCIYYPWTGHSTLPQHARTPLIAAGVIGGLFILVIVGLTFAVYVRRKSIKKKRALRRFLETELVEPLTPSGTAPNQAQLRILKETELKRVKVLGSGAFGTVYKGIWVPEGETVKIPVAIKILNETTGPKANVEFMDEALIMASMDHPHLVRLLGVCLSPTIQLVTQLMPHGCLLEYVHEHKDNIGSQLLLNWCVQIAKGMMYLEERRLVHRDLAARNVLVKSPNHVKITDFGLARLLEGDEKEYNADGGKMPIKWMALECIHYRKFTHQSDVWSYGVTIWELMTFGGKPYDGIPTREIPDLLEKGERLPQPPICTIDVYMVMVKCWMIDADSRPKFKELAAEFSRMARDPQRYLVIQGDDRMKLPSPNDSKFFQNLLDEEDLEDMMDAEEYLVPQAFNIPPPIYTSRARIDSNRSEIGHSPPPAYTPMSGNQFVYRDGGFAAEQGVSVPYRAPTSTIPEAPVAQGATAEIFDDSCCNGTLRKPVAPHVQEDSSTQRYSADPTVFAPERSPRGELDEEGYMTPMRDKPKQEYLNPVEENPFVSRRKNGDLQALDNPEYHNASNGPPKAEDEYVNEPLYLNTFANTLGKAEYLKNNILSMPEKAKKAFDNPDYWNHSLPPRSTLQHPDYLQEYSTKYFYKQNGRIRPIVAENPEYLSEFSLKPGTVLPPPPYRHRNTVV

TGF-beta receptor type-1 = biological target: T2, TGF-beta receptor type-1 (Homo sapiens, UniProt P36897); experiment: Inhibition of ALK5
T2 sequence (P36897 whole entry): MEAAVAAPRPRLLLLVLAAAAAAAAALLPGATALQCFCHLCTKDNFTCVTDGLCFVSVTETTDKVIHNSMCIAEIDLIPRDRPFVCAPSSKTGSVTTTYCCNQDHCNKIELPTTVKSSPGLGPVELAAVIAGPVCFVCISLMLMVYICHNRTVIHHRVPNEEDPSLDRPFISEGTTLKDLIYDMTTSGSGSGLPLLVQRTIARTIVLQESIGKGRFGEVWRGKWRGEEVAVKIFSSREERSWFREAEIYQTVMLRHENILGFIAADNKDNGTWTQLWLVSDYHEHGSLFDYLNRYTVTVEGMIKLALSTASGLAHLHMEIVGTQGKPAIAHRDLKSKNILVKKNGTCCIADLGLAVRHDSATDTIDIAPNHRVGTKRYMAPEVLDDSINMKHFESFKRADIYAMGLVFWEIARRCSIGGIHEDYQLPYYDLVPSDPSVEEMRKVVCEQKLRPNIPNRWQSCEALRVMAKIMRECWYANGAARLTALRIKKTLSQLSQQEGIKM

[6] = biological target: Tyrosine-protein kinase BTK (Homo sapiens, UniProt Q06187); experiment: Inhibition of Btk
Tyrosine-protein kinase BTK, sequence (Q06187 whole entry): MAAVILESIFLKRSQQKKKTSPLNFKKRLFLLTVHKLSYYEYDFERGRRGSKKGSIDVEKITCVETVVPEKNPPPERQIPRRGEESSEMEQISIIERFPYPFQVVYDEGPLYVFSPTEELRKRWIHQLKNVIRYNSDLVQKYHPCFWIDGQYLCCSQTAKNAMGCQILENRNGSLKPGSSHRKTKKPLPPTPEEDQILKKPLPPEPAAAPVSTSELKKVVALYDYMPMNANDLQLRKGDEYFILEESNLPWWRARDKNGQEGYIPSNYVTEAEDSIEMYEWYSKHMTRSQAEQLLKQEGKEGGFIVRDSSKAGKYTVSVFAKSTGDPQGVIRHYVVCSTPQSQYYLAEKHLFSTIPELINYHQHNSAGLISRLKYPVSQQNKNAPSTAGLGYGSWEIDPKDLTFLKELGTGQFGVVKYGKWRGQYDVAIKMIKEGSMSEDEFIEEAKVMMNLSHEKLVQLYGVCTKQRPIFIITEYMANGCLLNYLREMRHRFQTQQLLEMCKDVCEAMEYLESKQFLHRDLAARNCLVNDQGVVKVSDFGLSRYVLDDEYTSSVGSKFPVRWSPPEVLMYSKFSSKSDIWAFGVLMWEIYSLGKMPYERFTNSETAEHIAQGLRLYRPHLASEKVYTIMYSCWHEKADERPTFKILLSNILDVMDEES

Activin receptor type-2B = Activin receptor type-2B (Homo sapiens, UniProt Q13705); experiment: Inhibition of ACTR-2B
Activin receptor type-2B, sequence (Q13705 whole entry): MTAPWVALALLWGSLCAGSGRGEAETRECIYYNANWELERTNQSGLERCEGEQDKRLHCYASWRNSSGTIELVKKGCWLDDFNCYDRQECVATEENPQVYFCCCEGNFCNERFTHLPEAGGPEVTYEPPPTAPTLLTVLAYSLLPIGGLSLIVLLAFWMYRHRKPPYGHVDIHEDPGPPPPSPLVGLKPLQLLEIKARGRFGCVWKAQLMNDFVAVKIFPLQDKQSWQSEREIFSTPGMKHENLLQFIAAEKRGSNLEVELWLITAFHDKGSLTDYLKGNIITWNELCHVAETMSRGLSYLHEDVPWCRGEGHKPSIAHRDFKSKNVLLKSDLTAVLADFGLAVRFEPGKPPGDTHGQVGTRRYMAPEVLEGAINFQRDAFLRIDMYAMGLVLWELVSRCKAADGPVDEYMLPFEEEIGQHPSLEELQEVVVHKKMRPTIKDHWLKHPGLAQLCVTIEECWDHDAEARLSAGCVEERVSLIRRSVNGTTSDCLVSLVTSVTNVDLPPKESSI

HFF = experiment: Antiproliferative activity against HFF after 3 days by CellTiter-Glo assay; assay type: cell-based; settings: Homo sapiens, 72 h

T1 sequence (P15056 2-766 V600E limits assumed): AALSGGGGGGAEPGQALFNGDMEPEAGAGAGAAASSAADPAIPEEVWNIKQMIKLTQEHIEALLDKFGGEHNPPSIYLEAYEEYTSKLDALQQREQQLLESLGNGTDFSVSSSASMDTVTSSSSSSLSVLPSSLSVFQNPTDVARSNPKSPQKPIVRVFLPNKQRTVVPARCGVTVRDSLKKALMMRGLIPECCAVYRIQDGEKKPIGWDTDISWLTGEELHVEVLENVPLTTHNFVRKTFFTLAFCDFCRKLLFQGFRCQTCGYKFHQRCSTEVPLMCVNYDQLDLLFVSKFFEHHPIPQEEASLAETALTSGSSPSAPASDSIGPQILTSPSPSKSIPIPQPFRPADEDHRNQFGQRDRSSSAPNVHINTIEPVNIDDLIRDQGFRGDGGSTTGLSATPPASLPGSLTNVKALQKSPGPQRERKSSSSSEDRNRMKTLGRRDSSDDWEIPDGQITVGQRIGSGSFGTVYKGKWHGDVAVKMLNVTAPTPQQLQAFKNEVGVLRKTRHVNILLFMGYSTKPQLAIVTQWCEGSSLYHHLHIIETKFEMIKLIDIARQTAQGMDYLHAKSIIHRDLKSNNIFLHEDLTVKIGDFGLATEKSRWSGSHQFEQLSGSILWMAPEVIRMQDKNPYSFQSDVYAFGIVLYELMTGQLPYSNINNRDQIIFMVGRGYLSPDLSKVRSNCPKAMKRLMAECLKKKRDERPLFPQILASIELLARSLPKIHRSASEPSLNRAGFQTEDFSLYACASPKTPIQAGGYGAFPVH

| EC50 [1] | IC50 [2] | EC50 (SK-MEL-28; Homo sapiens, SK-MEL-28, 72 h) | SMILES | further results |
| --- | --- | --- | --- | --- |
| > 2.2 µM | 0.012 µM | – | CN1CCc2ccc(Nc3nccc(-c4c(-c5cccc(C(=O)Nc6c(F)cccc6F)c5)nc5ccccn45)n3)cc2C1 | – |
| > 20 µM | 0.005 µM | 6.34 µM | CN1CCc2ccc(Nc3nccc(-c4c(-c5cccc(NC(=O)Nc6c(F)cccc6F)c5)nc5ccccn45)n3)cc2C1 | – |
| 4.73 µM | 1.97 µM | 8.62 µM | CCc1nc(-c2cccc(N(C)S(=O)(=O)c3ccccc3)c2)c(-c2ccnc(Nc3ccc(N4CCN(C(C)=O)CC4)nc3)n2)s1 | – |
| 0.004 µM | 0.0006 µM | 0.004 µM | CC(=O)N1CCN(c2ccc(Nc3nccc(-c4sc(C(C)C)nc4-c4cccc(NS(=O)(=O)c5ccccc5F)c4)n3)cn2)CC1 | – |
| 0.01 µM | 0.0013 µM | 0.012 µM | CC(=O)N1CCN(c2ccc(Nc3nccc(-c4sc(C(C)C)nc4-c4cccc(NS(=O)(=O)c5c(F)cccc5F)c4)n3)cn2)CC1 | – |
| 0.007 µM | 0.0012 µM | 0.006 µM | CC(C)c1nc(-c2cccc(NS(=O)(=O)c3c(F)cccc3F)c2)c(-c2ccnc(Nc3ccc(N4CCOCC4)nc3)n2)s1 | – |
| 0.011 µM | 0.0005 µM | 0.008 µM | CC(C)c1nc(-c2cccc(NS(=O)(=O)c3c(F)cccc3F)c2F)c(-c2ccnc(Nc3ccc(N4CCOCC4)nc3)n2)s1 | – |
| 0.024 µM | 0.0009 µM | 0.014 µM | CC(C)c1nc(-c2cc(F)cc(NS(=O)(=O)c3c(F)cccc3F)c2)c(-c2ccnc(Nc3ccc(N4CCOCC4)nc3)n2)s1 | – |

Continued, molecule first:

| SMILES | EC50 [1] | IC50 [2] | EC50 (SK-MEL-28; Homo sapiens, SK-MEL-28, 72 h) | further results |
| --- | --- | --- | --- | --- |
| CN1CCc2ccc(Nc3nccc(-c4c(-c5cccc(NC(=O)c6c(F)cccc6F)c5)nc5ccccn45)n3)cc2C1 | > 10 µM | 0.009 µM | 5.32 µM | – |
| CN1CCc2ccc(Nc3nccc(-c4c(-c5cccc(NS(=O)(=O)c6ccccc6)c5)nc5ccccn45)n3)cc2C1 | 0.099 µM | 0.132 µM | 1.11 µM | – |
| CC(C)c1nc(-c2cccc(NC(=O)c3c(F)cccc3F)c2)c(-c2ccnc(Nc3ccc4c(c3)CN(C)CC4)n2)s1 | 0.58 µM | 0.004 µM | 2.75 µM | – |
| CC(C)c1nc(-c2cccc(NS(=O)(=O)c3ccccc3)c2)c(-c2ccnc(Nc3ccc4c(c3)CN(C)CC4)n2)s1 | 0.052 µM | 0.012 µM | 0.287 µM | – |
| CC(=O)N1CCN(c2ccc(Nc3nccc(-c4sc(C(C)C)nc4-c4cccc(NS(=O)(=O)c5ccccc5)c4)n3)cn2)CC1 | 0.007 µM | 0.0036 µM | 0.024 µM | – |
| CCc1nc(-c2cccc(CS(=O)(=O)c3ccccc3)c2)c(-c2ccnc(Nc3ccc(N4CCN(C(C)=O)CC4)nc3)n2)s1 | > 20 µM | 1.36 µM | 11.1 µM | – |
| CC(=O)N1CCN(c2ccc(Nc3nccc(-c4sc(C(C)C)nc4-c4cccc(NS(=O)(=O)c5cccc(F)c5)c4)n3)cn2)CC1 | 0.01 µM | 0.0008 µM | 0.008 µM | – |
| CC(=O)N1CCN(c2ccc(Nc3nccc(-c4sc(C(C)C)nc4-c4cccc(NS(=O)(=O)c5ccc(F)cc5)c4)n3)cn2)CC1 | 0.009 µM | 0.0095 µM | 0.069 µM | – |
| CC(=O)N1CCN(c2ccc(Nc3nccc(-c4sc(C(C)C)nc4-c4cccc(NS(=O)(=O)c5cccc(Cl)c5)c4)n3)cn2)CC1 | 0.021 µM | 0.034 µM | 0.085 µM | – |
| CC(=O)N1CCN(c2ccc(Nc3nccc(-c4sc(C(C)C)nc4-c4cccc(NS(=O)(=O)c5cc(F)ccc5F)c4)n3)cn2)CC1 | 0.008 µM | 0.0006 µM | 0.008 µM | – |
| CC(C)c1nc(-c2ccc(F)c(NS(=O)(=O)c3c(F)cccc3F)c2)c(-c2ccnc(Nc3ccc(N4CCOCC4)nc3)n2)s1 [listing 1 of 2 here] | 0.023 µM | 0.0038 µM | – | IC50 [3]: 0.01 µM; IC50 [4]: 0.01 µM; IC50 [5]: 0.01 µM; IC50 (TGF-beta receptor type-1): 0.01 µM; IC50 [6]: 0.01 µM; IC50 (Activin receptor type-2B): 0.01 µM; EC50 (SK-MEL-28; sk-mel-28): 0.047 µM |
| CC(C)c1nc(-c2ccc(F)c(NS(=O)(=O)c3c(F)cccc3F)c2)c(-c2ccnc(Nc3ccc(N4CCOCC4)nc3)n2)s1 [listing 2 of 2 here] | – | – | 0.052 µM | EC50 (HFF): 15.6 µM |
